ChEMBL document CHEMBL1212693, “Dorsomorphin inhibits BMP signals required for embryogenesis and iron metabolism” (Nat Chem Biol, 2008)
Active and inactive are the calls of the source. The rule behind the calls is not given here.

Experiments:
[1] = (§1) Inhibition of BMPR1-mediated Smad-1 phosphorylation in BMP4-stimulated mouse PASMC treated 30 mins before BMP4 challenge measured after 30 mins by immunoblot analysis
Method in brief: (§2)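 Mouse PASMCs were held 24 h in 0.5% FCS RPMI, preincubated 30 min with a dose range of compound, then stimulated 30 min with BMP4. Phospho-SMAD1/5/8 and phospho-p38 were detected by immunoblot and quantitated by phosphorimager (RLU). IC50 was derived from a Hill plot of phospho-SMAD1/5/8 inhibition.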

Mus musculus [2] = species on record: Mus musculus; test: as §1; method in brief: as §2
[3] = (§3) Inhibition of BMPR1-mediated Smad-5 phosphorylation in BMP4-stimulated mouse PASMC treated 30 mins before BMP4 challenge measured after 30 mins by immunoblot analysis
Method in brief: (§4)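 Mouse PASMCs were held 24 h in RPMI with 0.5% FCS. They were preincubated 30 min with test agent, noggin or vehicle, then exposed to recombinant BMP4 for 30 min. SDS lysates were immunoblotted for phospho-SMAD1/5/8 and bands quantified by phosphorimager. Dose-dependence was fitted as a Hill plot.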

Mus musculus [4] = species on record: Mus musculus; test: as §3; method in brief: as §4
Danio rerio [5] = species on record: Danio rerio; test: Inhibition of BMPR1 in zebrafish assessed as severity of embryonic axis dorsalization at 10 uM treated continuously from 8 hrs post-fertilization measured at 48 hrs; set-up: scale not given: the % may be the effect or the level left
Danio rerio [6] = species on record: Danio rerio; test: Inhibition of BMPR1 in zebrafish assessed as penetrance of moderate embryonic axis dorsalization at 10 uM treated continuously from 4 hrs post-fertilization measured after 48 hrs; set-up: scale not given: the % may be the effect or the level left
Method in brief: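 Compound added at the stated times and concentrations. Gross morphology scored visually at up to 48 h.p.f. for dorsalization of the embryonic axis.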

Danio rerio [7] = species on record: Danio rerio; test: Toxicity in zebrafish assessed as mortality at 0.2 to 10 uM; format: organism-based; conditions: in vivo
Mus musculus [8] = species on record: Mus musculus; test: Inhibition of BMPR1-mediated Smad-5 phosphorylation in BMP2-stimulated mouse PASMC at 4 uM treated 30 mins before BMP2 challenge measured after 30 mins by immunoblot analysis
Method in brief: (§5)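 Wild-type mouse PASMCs were kept in RPMI with 0.5% FCS for 24 h. They were preincubated with compound or vehicle for 30 min, then stimulated for 30 min with recombinant BMP2, BMP4, BMP6 or BMP7 at 10 ng ml−1. Lysates in SDS buffer were immunoblotted with anti-phospho-SMAD1/5/8. Total SMAD1 and α-tubulin served as loading controls, and bands were quantified by phosphorimager.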

Mus musculus [9] = species on record: Mus musculus; test: Inhibition of ALK6-mediated Id1 promoter activity in BMPR2 deficient mouse PASMC at 10 uM by immunoblot analysis
Method in brief: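 BMPR-II–deficient mouse PASMCs at 50% confluence co-transfected with Id1 promoter firefly luciferase (BRE-Luc, 0.3 µg), caALK2, caALK3 or caALK6 (0.6 µg), and pRL-TK Renilla (0.2 µg). Compound (4–10 µM) or vehicle added 1 h after transfection. Activity read as firefly/Renilla ratio by dual luciferase assay; n = 3, mean ± s.d.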

Mus musculus [10] = species on record: Mus musculus; test: Inhibition of BMPR1-mediated Smad-5 phosphorylation in BMP7-stimulated mouse PASMC at 4 uM treated 30 mins before BMP7 challenge measured after 30 mins by immunoblot analysis; method in brief: as §5

c1cc(-c2cnn3cc(-c4ccc(OCCN5CCCCC5)cc4)cnc23)ccn1 [DORSOMORPHIN]
IC50 [1]: 470 nM | inhibition (Mus musculus [2]): Dose-dependent effect | IC50 [3]: 470 nM | inhibition (Mus musculus [4]): Dose-dependent effect | Activity (Danio rerio [5]): 0% | Activity (Danio rerio [6]): 100% | Activity (Danio rerio [7]): Non-toxic | inhibition (Mus musculus [8]): Active | inhibition (Mus musculus [9]): Dose-dependent effect | inhibition (Mus musculus [10]): Active
